The values that follow come from PubChem BioAssay.

Calls of active or inactive are those of the source.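 How the source made its calls, unless noted: active means viability at or below 10% of carrier control in both of two separate runs; inconclusive means viability at or below 10% in only one of the two runs; inactive means the rest.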

The nature of experiment [1]: Her2 expression decrease, cell viability multiplex – SKBR3 breast tumor cells, AlphaScreen, ATP viability, primary screen (AID 461;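 active means Her2 level under about 52% in both replicate screens, with viability over 70% of control, limit read from the data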;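 on Her2 level: lower value means less Her2 protein in the cells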;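 on viability: percent of carrier control wells set as 100% viability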). Particulars: SKBR3 Her2 protein level, 18-24 h, measured here: SKBR3 viability, ATP luminescence, at 10 µM. Background: In Alpha technology, singlet oxygen from a donor bead excites a nearby acceptor bead.
The target in experiment [2] is Receptor tyrosine-protein kinase erbB-2 (Homo sapiens) (UniProt P04626). The description is as above. Particulars: 18-24 h, at 10 µM, stronger effect = lower value.
Chain of Receptor tyrosine-protein kinase erbB-2 (Homo sapiens) (P04626 whole entry, looked up): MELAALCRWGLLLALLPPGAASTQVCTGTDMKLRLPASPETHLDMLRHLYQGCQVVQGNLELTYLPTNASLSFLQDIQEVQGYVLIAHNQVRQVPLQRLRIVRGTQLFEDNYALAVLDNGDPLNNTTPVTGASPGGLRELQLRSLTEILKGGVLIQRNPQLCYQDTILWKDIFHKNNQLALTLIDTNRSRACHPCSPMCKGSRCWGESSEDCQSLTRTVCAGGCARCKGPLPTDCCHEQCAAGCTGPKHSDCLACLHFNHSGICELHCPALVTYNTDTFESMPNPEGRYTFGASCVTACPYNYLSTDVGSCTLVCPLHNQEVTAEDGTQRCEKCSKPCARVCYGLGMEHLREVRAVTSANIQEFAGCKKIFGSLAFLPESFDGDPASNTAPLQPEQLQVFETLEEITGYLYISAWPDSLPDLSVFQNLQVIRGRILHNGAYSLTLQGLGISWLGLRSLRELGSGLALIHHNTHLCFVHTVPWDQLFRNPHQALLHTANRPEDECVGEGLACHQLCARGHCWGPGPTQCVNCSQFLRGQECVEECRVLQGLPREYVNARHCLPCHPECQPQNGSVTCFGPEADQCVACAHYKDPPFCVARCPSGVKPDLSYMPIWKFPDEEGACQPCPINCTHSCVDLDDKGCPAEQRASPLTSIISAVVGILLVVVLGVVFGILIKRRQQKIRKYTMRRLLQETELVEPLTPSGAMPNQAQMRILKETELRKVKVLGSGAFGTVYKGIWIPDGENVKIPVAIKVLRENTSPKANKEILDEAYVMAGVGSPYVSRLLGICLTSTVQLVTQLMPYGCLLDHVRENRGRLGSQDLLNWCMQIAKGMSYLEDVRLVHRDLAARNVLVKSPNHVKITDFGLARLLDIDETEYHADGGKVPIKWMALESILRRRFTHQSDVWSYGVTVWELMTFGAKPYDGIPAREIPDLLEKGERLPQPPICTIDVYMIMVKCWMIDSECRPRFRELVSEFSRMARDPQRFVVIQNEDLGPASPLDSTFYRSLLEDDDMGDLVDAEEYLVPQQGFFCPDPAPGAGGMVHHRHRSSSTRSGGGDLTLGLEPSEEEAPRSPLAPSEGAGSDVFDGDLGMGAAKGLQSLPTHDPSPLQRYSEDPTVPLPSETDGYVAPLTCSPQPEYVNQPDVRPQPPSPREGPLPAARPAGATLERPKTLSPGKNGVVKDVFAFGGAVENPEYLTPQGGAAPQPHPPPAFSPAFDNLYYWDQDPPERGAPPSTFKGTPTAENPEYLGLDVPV
Experiment [3] is described as follows: reduced viability of SK-BR-3 breast cancer cells – cell-based, 24 h, human, pilot screen (AID 572).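 Further: compound exposure lasted between 18 and 24 h rather than exactly 24 h; 100% = carrier-treated control wells.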 Particulars: SK-BR-3 viability, CellTiter-Glo luminescence, at 10 µM, stronger effect = lower value.
The nature of experiment [4]: HUVEC growth inhibition – cell-based, human, primary screen (AID 575;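 active means viability at or below 30% in both replicate assays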;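 further: 100% = median of untreated cell wells with 0.1% DMSO on each plate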). As to conditions: HUVEC proliferation, CellTiter-Glo luminescence, 72 h; at 10 µM; stronger effect = lower value. In outline:
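Test system: primary human umbilical vein endothelial cells; medium: endothelial basal medium with 2% FBS plus growth supplements; dosing: 10 µM compound only; times: 72 h treatment at 37 °C; signal: CTG luminescence; read-out: % viability relative to median vehicle-well signal on each plate; control set: vehicle and MePR control wells; plate: 384-well, collagen-coated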
In general terms: Cellular ATP, detected with luciferase, serves as a proxy for viable cell number.

The nature of experiment [5]: H69AR cell proliferation blockers – human, duplicate replicates, primary screen (AID 580;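 active means viability at or under a set limit in both replicates, limit being median viability minus 3 SD, cut at about 48% in these data, passing the limit was not always enough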;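 further: 100% = mean luminescence of untreated wells and 0% = no signal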). Particulars: H69AR lung tumor cells viability, ATP luminescence, 72 h; at 10 µM; stronger effect = lower value.
Experiment [6] is described as follows: MRP1 drug-resistance reversers in H69AR cells – cell-based, doxorubicin co-treatment, pilot screen (AID 601;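 active means viability loss from added drug above about 55%, and viability with drug at most 40%, in both replicates, limit read from the data, passing the limit was not always enough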). Particulars: CellTiter-Glo, 72 h, at 10 µM; for differential viability (reversal): stronger effect = higher value.
Experiment [7] can be described thus: yeast transport mutant growth inhibition pilot in 384-well plates, post-Golgi transport modulator project (AID 636; in the data active means inhibition above about 31%). Particulars: absorbance 615 nm, about 18 h, stronger effect = higher value.
Experiment [8] in a line: growth suppression of yeast trafficking mutant, preliminary HTS, modulators of trafficking downstream of Golgi apparatus project, 1536-format plate, OD 615 nm (AID 637; in the data active means inhibition above about 30%). As to conditions: yeast transport mutant growth, absorbance 615 nm, 18 h; stronger effect = higher value.
The mark [9] stands for this setting: H69AR cells + 2 uM doxorubicin, measured here: viability with 2 uM doxorubicin, stronger effect = lower value.
Where [10] appears, read: H69AR cells, compound alone cytotoxicity.

In general, viability refers to a read-out of living cells in per cent, often relative to untreated cells. Broadly, the inhibition is the drop in the measured response relative to a control, in per cent. On to `COc1cc(-c2noc(-c3cccc(Cl)c3)n2)cc(OC)c1OC`, for which the viability was 92.5% in experiment [1]; 92.5% (inactive) in experiment [3]; 68% (inactive) in experiment [4]; 80.5% (inactive) in experiment [5]; 90.6% in experiment [6] (setting [9]); 80.5% in experiment [6] (setting [10]). Also, the Her2 level in experiment [2] is 86% (inactive). Also, the differential viability (reversal) in experiment [6] (H69AR cells + 2 uM doxorubicin) is -10.1% (inactive). Further, the values for the inhibition in experiment [7] and in experiment [8] were -5.73% (inactive) and 0.97% (inactive), respectively.

On to `CC(C)(C)NC(=O)Nc1ccccc1C(N)=O`, for which the viability in experiment [1] was 110%; in experiment [3], 110% (inactive); in experiment [4], 103% (inactive); in experiment [5] it was 110% (inactive); in experiment [6] (setting [9]) it was 103%; in experiment [6] (setting [10]) it was 110%. Besides, the Her2 level in experiment [2] is 108% (inactive). Also, the differential viability (reversal) in experiment [6] (H69AR cells + 2 uM doxorubicin) is 7.05% (inactive). For the same molecule, the inhibition is -2.27% (inactive) in experiment [7] and -5% (inactive) in experiment [8].

Consider `O=S(=O)(c1ccc(-c2csc(-c3cccnc3)n2)cc1)N1CCCCC1`, for which the viability in experiment [1] is 106%; in experiment [3], 106% (inactive); in experiment [4] it was 81.1% (inactive); in experiment [5], 84.2% (inactive); in experiment [6] (setting [9]), 83%; in experiment [6] (setting [10]), 84.2%. Further, in experiment [2], the Her2 level is 102% (inactive). For the same molecule, in experiment [6] (H69AR cells + 2 uM doxorubicin), the differential viability (reversal) was 1.22% (inactive). For the same molecule, the inhibition is 0% (inactive) in experiment [7] and -1.75% (inactive) in experiment [8].

As to `COc1ccc(OC)c(C2C(C(=O)Nc3cccnc3)=C(C)NC3=C2C(=O)CCC3)c1` (stereo not given), the viability in experiment [1] was 101%; in experiment [3], 101% (inactive); in experiment [4] it was 88.3% (inactive); in experiment [5] it was 98.4% (inactive); in experiment [6] (setting [9]) it was 83.3%; in experiment [6] (setting [10]), 98.4%. For the same molecule, in experiment [2], the Her2 level was 81% (inactive). For the same molecule, the differential viability (reversal) in experiment [6] (H69AR cells + 2 uM doxorubicin) was 15.1% (inactive). Also, the figures for the inhibition in experiment [7] and in experiment [8] were -6.22% (inactive) and 1.8% (inactive), respectively.

For the molecule `O=C1CC(N2CCN(c3cccc(C(F)(F)F)c3)CC2)C(=O)N1c1ccccc1` (stereo not given), the viability in experiment [1] is 93.5%; in experiment [3], 93.5% (inactive); in experiment [4], 92.3% (inactive); in experiment [5] it was 103% (inactive); in experiment [6] (setting [9]) it was 90%; in experiment [6] (setting [10]), 103%. Also, the Her2 level in experiment [2] is 112% (inactive). For the same molecule, the differential viability (reversal) in experiment [6] (H69AR cells + 2 uM doxorubicin) was 13% (inactive). The inhibition was -2.08% (inactive) in experiment [7] and -12.7% (inactive) in experiment [8].

On to `COc1ccccc1S(=O)(=O)n1cc(Cc2ccccc2)c(N)n1`, for which the viability was 96.5% in experiment [1]; 96.5% (inactive) in experiment [3]; 96.4% (inactive) in experiment [4]; 104% (inactive) in experiment [5]; 98.5% in experiment [6] (setting [9]); 104% in experiment [6] (setting [10]). For the same molecule, in experiment [2], the Her2 level was 86% (inactive). For the same molecule, the differential viability (reversal) in experiment [6] (H69AR cells + 2 uM doxorubicin) is 5.54% (inactive). For the same molecule, the inhibition is -2.37% (inactive) in experiment [7] and -6.51% (inactive) in experiment [8].

In the case of `O=c1oc2ccccc2c2c1ncn2-c1ccccc1`, the viability is 100% in experiment [1]; 100% (inactive) in experiment [3]; 90.4% (inactive) in experiment [4]; 89.1% (inactive) in experiment [5]; 97.7% in experiment [6] (setting [9]); 89.1% in experiment [6] (setting [10]). Further, the Her2 level in experiment [2] was 96% (inactive). In addition, the differential viability (reversal) in experiment [6] (H69AR cells + 2 uM doxorubicin) was -8.58% (inactive). Also, the figures for the inhibition in experiment [7] and in experiment [8] were 0.52% (inactive) and -2.13% (inactive), respectively.

As to `O=C1c2ccccc2C(=O)N1C/C=C/c1ccccc1`, the viability is 81% in experiment [1]; 81% (inactive) in experiment [3]; 78.2% (inactive) in experiment [4]; 96.7% (inactive) in experiment [5]; 89.5% in experiment [6] (setting [9]); 96.7% in experiment [6] (setting [10]). In experiment [2], the Her2 level is 75% (inactive). Also, in experiment [6] (H69AR cells + 2 uM doxorubicin), the differential viability (reversal) was 7.29% (inactive). For the same molecule, the figures for the inhibition in experiment [7] and in experiment [8] were -3.47% (inactive) and -1.29% (inactive), respectively.

On to `O=c1c2c(nc3nc(CCc4ccccc4)[nH]n13)CCC2`, for which the viability was 112% in experiment [1]; 112% (inactive) in experiment [3]; 86.6% (inactive) in experiment [4]; 91% (inactive) in experiment [5]; 77% in experiment [6] (setting [9]); 91% in experiment [6] (setting [10]). Also, the Her2 level in experiment [2] is 92% (inactive). Further, the differential viability (reversal) in experiment [6] (H69AR cells + 2 uM doxorubicin) was 14% (inactive). In addition, the inhibition in experiment [7] is -6% (inactive); in experiment [8] it was 0.16% (inactive).

As for `Cc1cc(C(=O)NCCCN2CCOCC2)n(-c2ccccc2)n1`, the viability in experiment [1] is 94.5%; in experiment [3], 94.5% (inactive); in experiment [4], 106% (inactive); in experiment [5], 102% (inactive); in experiment [6] (setting [9]), 92.2%; in experiment [6] (setting [10]), 102%. Moreover, the Her2 level in experiment [2] was 100% (inactive). Besides, the differential viability (reversal) in experiment [6] (H69AR cells + 2 uM doxorubicin) is 9.44% (inactive). Moreover, the inhibition in experiment [7] is -2.27% (inactive); in experiment [8] it was 3.61% (inactive).

For the molecule `COc1ccc(N2CCN(Cc3nc4c(c(=O)[nH]c(=O)n4C)n3CC(C)=O)CC2)cc1`, the viability is 98.5% in experiment [1]; 98.5% (inactive) in experiment [3]; 101% (inactive) in experiment [4]; 95.4% (inactive) in experiment [5]; 84.9% in experiment [6] (setting [9]); 95.4% in experiment [6] (setting [10]). Besides, in experiment [2], the Her2 level was 102% (inactive). Besides, in experiment [6] (H69AR cells + 2 uM doxorubicin), the differential viability (reversal) was 10.4% (inactive). Moreover, the inhibition was 0% (inactive) in experiment [7] and 0.17% (inactive) in experiment [8].

For `CCOc1ccc(OCc2ccc(C(=O)Nc3cccc(C)n3)o2)cc1`, the viability in experiment [1] is 101%; in experiment [3], 101% (inactive); in experiment [4], 84.1% (inactive); in experiment [5] it was 93.4% (inactive); in experiment [6] (setting [9]) it was 87.3%; in experiment [6] (setting [10]), 93.4%. In experiment [2], the Her2 level is 85% (inactive). The differential viability (reversal) in experiment [6] (H69AR cells + 2 uM doxorubicin) is 6.08% (inactive). Moreover, the figures for the inhibition in experiment [7] and in experiment [8] were -1.58% (inactive) and -1.61% (inactive), respectively.

Consider `CN(C)S(=O)(=O)c1ccc(C(=O)NCc2cccs2)cc1`, for which the viability in experiment [1] was 82%; in experiment [3], 82% (inactive); in experiment [4], 101% (inactive); in experiment [5] it was 101% (inactive); in experiment [6] (setting [9]) it was 92.8%; in experiment [6] (setting [10]), 101%. For the same molecule, the Her2 level in experiment [2] is 87% (inactive). The differential viability (reversal) in experiment [6] (H69AR cells + 2 uM doxorubicin) was 8.48% (inactive). Further, the results for the inhibition in experiment [7] and in experiment [8] were -4.05% (inactive) and 3.81% (inactive), respectively.

As to `CCOC(=O)Cc1csc(NC(=O)CN(C)S(=O)(=O)c2ccc3c(c2)CCC(=O)N3)n1`, the viability is 108% in experiment [1]; 108% (inactive) in experiment [3]; 97.5% (inactive) in experiment [4]; 100% (inactive) in experiment [5]; 93.7% in experiment [6] (setting [9]); 100% in experiment [6] (setting [10]). Moreover, the Her2 level in experiment [2] was 109% (inactive). In experiment [6] (H69AR cells + 2 uM doxorubicin), the differential viability (reversal) is 6.38% (inactive). Also, the inhibition in experiment [7] was -4% (inactive); in experiment [8], 0.82% (inactive).
